Here are results for three compounds from ChEMBL document CHEMBL3856209, “Novel pyrazolopyridine derivatives as potential angiogenesis inhibitors: Synthesis, biological evaluation and transcriptome-based mechanistic analysis” (Eur J Med Chem, 2016).

Common to all, as to type: functional, Homo sapiens
Assay [1] relates to HUVEC. Kind of assay: Effect on SND1-IT1 gene expression in serum-starved HUVEC after 6 hrs by microarray analysis relative to control.
Assay [2] relates to HUVEC. Kind of assay: Effect on KCNAB1 gene expression in serum-starved HUVEC after 6 hrs by microarray analysis relative to control. Put shortly: (§1)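 Confluent, serum-starved HUVEC (pooled from 3–5 donors, passage ≤4) treated with 2 μM compound or vehicle with 2.5% FBS for 6 h or 24 h. Total RNA hybridized to Illumina Human-HT12 arrays. Data were background-corrected, vst-transformed and rsn-normalized. Hits called by moderated paired t-test versus DMSO-treated cells, p < 0.05 and log2 fold change >|0.5|.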

Assay [3] has as its system HUVEC. Kind of assay: Effect on MGARP gene expression in serum-starved HUVEC after 6 hrs by microarray analysis relative to control. The gist of the method:
(§2)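 Serum-starved confluent HUVEC (pooled from 3–5 donors, passage ≤4) were treated with 2 μM compound or vehicle in 2.5% FBS for 6 h or 24 h, and total RNA was isolated. Hybridization was on Illumina Human-HT12. Data were processed with bgAdjust, vst and rsn normalization. Changes versus DMSO were called by moderated paired t-test at p < 0.05 and |log2 fold change| > 0.5.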

Assay [4] deals with HUVEC. Kind of assay: Effect on CTHRC1 gene expression in serum-starved HUVEC after 6 hrs by microarray analysis relative to control. Put shortly:
as §1

For assay [5], the system named is HUVEC. Kind of assay: Effect on TM7SF2 gene expression in serum-starved HUVEC after 6 hrs by microarray analysis relative to control.
Assay [6] deals with HUVEC. Kind of assay: Effect on CDCA5 gene expression in serum-starved HUVEC after 6 hrs by microarray analysis relative to control. Put shortly:
(§3)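 Serum-starved confluent HUVEC treated with 2 μM compound or DMSO in 2.5% FBS for 6 h or 24 h; RNA hybridized to Illumina Human-HT12 arrays. Data background-corrected, vst-transformed and rsn-normalized. Differential probes called by moderated paired t-test (limma) at p < 0.05 and log2 fold change >|0.5| vs DMSO.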

Assay [7] relates to HUVEC. Kind of assay: Effect on CD68 gene expression in serum-starved HUVEC after 24 hrs by microarray analysis relative to control. The gist of the method: as §3
Assay [8] relates to HUVEC. Kind of assay: Effect on CD14 gene expression in serum-starved HUVEC after 6 hrs by microarray analysis relative to control. Put shortly: (§4)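 Confluent serum-starved HUVEC (primary, pooled from 3–5 donors, passage ≤4) treated with 2 μM compound or DMSO vehicle in 2.5% FBS for 6 h or 24 h. Total RNA hybridized to Illumina Human-HT12 arrays, background-corrected, vst-transformed and rsn-normalized. Differential expression versus DMSO by moderated paired t-test (p < 0.05, |log2 fold change| > 0.5).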

The test system of assay [9] is HUVEC. Kind of assay: Effect on CYTL1 gene expression in serum-starved HUVEC after 6 hrs by microarray analysis relative to control. Put shortly:
as §4

The subject of assay [10] is HUVEC. Kind of assay: Effect on SULT1C4 gene expression in serum-starved HUVEC after 6 hrs by microarray analysis relative to control.
Assay [11] concerns HUVEC. Kind of assay: Effect on FABP4 gene expression in serum-starved HUVEC after 6 hrs by microarray analysis relative to control. Put shortly: as §4
Assay [12] has as its system HUVEC. Kind of assay: Effect on PLK4 gene expression in serum-starved HUVEC after 6 hrs by microarray analysis relative to control. The gist of the method: as §2
Assay [13] deals with HUVEC. Kind of assay: Effect on AIF1 gene expression in serum-starved HUVEC after 24 hrs by microarray analysis relative to control. Put shortly: as §3
Assay [14] has as its system HUVEC. Kind of assay: Effect on CD34 gene expression in serum-starved HUVEC after 24 hrs by microarray analysis relative to control. The gist of the method: as §4
For assay [15], the system named is HUVEC. Kind of assay: Effect on ANKRD1 gene expression in serum-starved HUVEC after 6 hrs by microarray analysis relative to control. The gist of the method: as §4
Assay [16] has as its system HUVEC. Kind of assay: Effect on KRT7 gene expression in serum-starved HUVEC after 6 hrs by microarray analysis relative to control.
The subject of assay [17] is HUVEC. Kind of assay: Effect on SERPINB2 gene expression in serum-starved HUVEC after 24 hrs by microarray analysis relative to control.
The subject of assay [18] is HUVEC. Kind of assay: Effect on CXCL16 gene expression in serum-starved HUVEC after 6 hrs by microarray analysis relative to control. Put shortly: as §4
Assay [19] deals with HUVEC. Kind of assay: Effect on NSDHL gene expression in serum-starved HUVEC after 24 hrs by microarray analysis relative to control.
Assay [20] deals with HUVEC. Kind of assay: Effect on TYMS gene expression in serum-starved HUVEC after 6 hrs by microarray analysis relative to control.
The subject of assay [21] is HUVEC. Kind of assay: Effect on HMGCR gene expression in serum-starved HUVEC after 6 hrs by microarray analysis relative to control. The gist of the method:
as §1

Assay [22] concerns HUVEC. Kind of assay: Effect on TUBB2B gene expression in serum-starved HUVEC after 24 hrs by microarray analysis relative to control.
Assay [23] deals with HUVEC. Kind of assay: Effect on HLA-DPA1 gene expression in serum-starved HUVEC after 6 hrs by microarray analysis relative to control. Put shortly:
as §1

For assay [24], the system named is HUVEC. Kind of assay: Effect on RACGAP1 gene expression in serum-starved HUVEC after 6 hrs by microarray analysis relative to control.
For assay [25], the system named is HUVEC. Kind of assay: Effect on BHLHE40 gene expression in serum-starved HUVEC after 6 hrs by microarray analysis relative to control. Put shortly:
as §3

Assay [26] relates to HUVEC. Kind of assay: Effect on CCL5 gene expression in serum-starved HUVEC after 6 hrs by microarray analysis relative to control. The gist of the method:
as §3

The test system of assay [27] is HUVEC. Kind of assay: Effect on MSMO1 gene expression in serum-starved HUVEC after 6 hrs by microarray analysis relative to control. Put shortly: as §2
The subject of assay [28] is HUVEC. Kind of assay: Effect on CCL8 gene expression in serum-starved HUVEC after 24 hrs by microarray analysis relative to control. The gist of the method: as §4
Assay [29] deals with HUVEC. Kind of assay: Effect on LPIN1 gene expression in serum-starved HUVEC after 24 hrs by microarray analysis relative to control.
Assay [30] has as its system HUVEC. Kind of assay: Effect on CENPW gene expression in serum-starved HUVEC after 24 hrs by microarray analysis relative to control. Put shortly:
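Serum-starved confluent HUVEC (primary, pooled from 3–5 donors, passage ≤4) treated with 2 μM test compound or DMSO vehicle (working dilutions ≤0.1% v/v) in presence of 2.5% FBS for 6 h or 24 h; total RNA hybridized to Illumina Human-HT12 arrays; background correction, vst, rsn normalization; moderated paired t-test versus DMSO, thresholds p < 0.05 and log2 fold change >|0.5|.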

Assay [31] deals with HUVEC. Kind of assay: Effect on LIPG gene expression in serum-starved HUVEC after 24 hrs by microarray analysis relative to control.
Assay [32] has as its system HUVEC. Kind of assay: Effect on ITGA2 gene expression in serum-starved HUVEC after 6 hrs by microarray analysis relative to control. The gist of the method:
as §1

For assay [33], the system named is HUVEC. Kind of assay: Effect on SLC30A7 gene expression in serum-starved HUVEC after 6 hrs by microarray analysis relative to control.
Assay [34] concerns HUVEC. Kind of assay: Effect on MAP1B gene expression in serum-starved HUVEC after 24 hrs by microarray analysis relative to control. The gist of the method: as §2
The test system of assay [35] is HUVEC. Kind of assay: Effect on PNISR gene expression in serum-starved HUVEC after 24 hrs by microarray analysis relative to control. Put shortly:
as §2

For assay [36], the system named is HUVEC. Kind of assay: Effect on ZWINT gene expression in serum-starved HUVEC after 24 hrs by microarray analysis relative to control. Put shortly:
as §4

In the assay on HUVEC [1], `COc1ccc(Cn2nc(-c3ccccc3)c3cc(Nc4ccc(N5CCN(C)CC5)cc4)nc(N4CCNCC4)c32)cc1` gave a log2FC of -0.0103.
Regarding `COc1ccc(Cn2nc(-c3ccccc3)c3cc(Nc4ccc(N5CCN(C)CC5)cc4)nc(N4CCN(C)CC4)c32)cc1`, the “fold change (FC)” value with HUVEC [2] was found to be 0.0717; in the assay with HUVEC [6], 0.0694; with HUVEC [8], 1.7643; with HUVEC [9], 0.0261; in the assay on HUVEC [10], 0.1329; in the assay on HUVEC [11], 0.3036. The “fold change (FC)” value in the assay on HUVEC [12] is given as 0.1554; in the assay on HUVEC [14], 0.5547; in the assay with HUVEC [15], -0.5735; in the assay with HUVEC [16] it was 0.2295; in the assay with HUVEC [18] it was 0.5236; with HUVEC [21], 1.0317. Moreover, the “fold change (FC)” value is given as 0.6583 in the assay on HUVEC [23]; 0.7182 with HUVEC [25]; 0.2358 in the assay on HUVEC [26]; 0.7741 in the assay with HUVEC [27]; -0.7427 in the assay with HUVEC [28]; -0.5146 with HUVEC [30]. Further, the log2FC is given as -0.2938 in the assay on HUVEC [3]; -0.0221 in the assay with HUVEC [4]; 0.343 in the assay with HUVEC [5]; -0.8363 with HUVEC [7]; -0.7905 in the assay with HUVEC [13]; -0.6601 in the assay on HUVEC [17]. Further, the log2FC in the assay with HUVEC [19] is 1.1565; in the assay on HUVEC [20], -0.1879; with HUVEC [22], 0.8576; in the assay on HUVEC [24] it was -0.171; in the assay on HUVEC [29] it was 0.8618; in the assay on HUVEC [31], 1.1948.
For `COc1ccc(Cn2nc(-c3ccccc3)c3cc(Cl)nc(N4CCNCC4)c32)cc1`, the log2FC is 0.5417 in the assay on HUVEC [32]; 0.512 with HUVEC [33]; -0.053 with HUVEC [34]; 0.0521 with HUVEC [35]; -0.5572 with HUVEC [36].
